Data reported in ChEMBL document CHEMBL4376812 (J Med Chem, 2019).

What was measured:
JAK3/JAK1 = JAK3/JAK1 (Homo sapiens, UniProt P23458+P52333); assay: Inhibition of JAK1/JAK3 in human PBMC assessed as decrease in IL2-induced STAT5 phosphorylation in CD3+ T cells preincubated for 1 hr followed by stimulation with IL2 for 15 mins by flow cytometry; format: cell-based
Procedure, shortened: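 Human cytokine signalling assay: IL-2 stimulation (JAK1/JAK3), with STAT5 phosphorylation in CD3⁺ T-cells measured as the end point. Read as IC50; mean of at least three separate experiments.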

[1] = target: T1, Tyrosine-protein kinase JAK3 (Homo sapiens, UniProt P52333); assay: Inhibition of fluorescein labeled probe binding to human recombinant JAK3 JH1 domain incubated for 1 hr by HTRF assay
T1 sequence (P52333 whole entry): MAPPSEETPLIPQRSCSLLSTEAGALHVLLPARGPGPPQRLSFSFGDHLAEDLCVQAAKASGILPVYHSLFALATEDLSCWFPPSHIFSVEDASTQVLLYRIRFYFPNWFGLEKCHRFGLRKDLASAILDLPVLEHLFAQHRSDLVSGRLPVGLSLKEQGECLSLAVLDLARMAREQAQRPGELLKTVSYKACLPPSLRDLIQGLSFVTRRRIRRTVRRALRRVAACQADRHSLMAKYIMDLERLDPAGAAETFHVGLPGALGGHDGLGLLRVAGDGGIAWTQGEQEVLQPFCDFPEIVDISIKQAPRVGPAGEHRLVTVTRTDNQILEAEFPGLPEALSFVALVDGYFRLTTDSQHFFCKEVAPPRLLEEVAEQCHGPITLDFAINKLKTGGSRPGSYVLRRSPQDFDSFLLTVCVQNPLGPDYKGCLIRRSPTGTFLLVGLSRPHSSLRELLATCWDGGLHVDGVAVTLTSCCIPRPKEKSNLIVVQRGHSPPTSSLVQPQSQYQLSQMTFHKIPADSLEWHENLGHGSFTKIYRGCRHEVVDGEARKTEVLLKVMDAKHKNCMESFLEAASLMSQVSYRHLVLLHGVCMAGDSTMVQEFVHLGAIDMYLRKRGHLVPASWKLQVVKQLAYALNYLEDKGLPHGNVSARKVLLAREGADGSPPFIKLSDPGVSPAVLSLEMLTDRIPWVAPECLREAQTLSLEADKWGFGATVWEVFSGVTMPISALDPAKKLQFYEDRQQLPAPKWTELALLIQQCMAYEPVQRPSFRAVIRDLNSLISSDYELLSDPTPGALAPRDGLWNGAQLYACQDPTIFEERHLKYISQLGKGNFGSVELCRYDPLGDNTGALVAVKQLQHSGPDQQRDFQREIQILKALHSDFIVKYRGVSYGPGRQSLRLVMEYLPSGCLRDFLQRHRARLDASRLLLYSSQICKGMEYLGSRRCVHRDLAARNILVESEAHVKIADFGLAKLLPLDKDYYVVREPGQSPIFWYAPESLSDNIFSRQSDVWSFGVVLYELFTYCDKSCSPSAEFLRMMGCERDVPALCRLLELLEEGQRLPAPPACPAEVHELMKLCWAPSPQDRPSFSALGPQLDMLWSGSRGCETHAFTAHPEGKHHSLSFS
Procedure, shortened: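 HTRF competition binding assay: displacement of a fluorescent probe from human recombinant JAK3 JH1 domain. IC50 for 50% inhibition of HTRF signal derived by nonlinear regression.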

[2] = target: Tyrosine-protein kinase JAK2 (Homo sapiens, UniProt O60674); assay: Inhibition of JAK2 in GM-CSF-stimulated human TF-1 cells; format: cell-based
Sequence of Tyrosine-protein kinase JAK2 (O60674 whole entry): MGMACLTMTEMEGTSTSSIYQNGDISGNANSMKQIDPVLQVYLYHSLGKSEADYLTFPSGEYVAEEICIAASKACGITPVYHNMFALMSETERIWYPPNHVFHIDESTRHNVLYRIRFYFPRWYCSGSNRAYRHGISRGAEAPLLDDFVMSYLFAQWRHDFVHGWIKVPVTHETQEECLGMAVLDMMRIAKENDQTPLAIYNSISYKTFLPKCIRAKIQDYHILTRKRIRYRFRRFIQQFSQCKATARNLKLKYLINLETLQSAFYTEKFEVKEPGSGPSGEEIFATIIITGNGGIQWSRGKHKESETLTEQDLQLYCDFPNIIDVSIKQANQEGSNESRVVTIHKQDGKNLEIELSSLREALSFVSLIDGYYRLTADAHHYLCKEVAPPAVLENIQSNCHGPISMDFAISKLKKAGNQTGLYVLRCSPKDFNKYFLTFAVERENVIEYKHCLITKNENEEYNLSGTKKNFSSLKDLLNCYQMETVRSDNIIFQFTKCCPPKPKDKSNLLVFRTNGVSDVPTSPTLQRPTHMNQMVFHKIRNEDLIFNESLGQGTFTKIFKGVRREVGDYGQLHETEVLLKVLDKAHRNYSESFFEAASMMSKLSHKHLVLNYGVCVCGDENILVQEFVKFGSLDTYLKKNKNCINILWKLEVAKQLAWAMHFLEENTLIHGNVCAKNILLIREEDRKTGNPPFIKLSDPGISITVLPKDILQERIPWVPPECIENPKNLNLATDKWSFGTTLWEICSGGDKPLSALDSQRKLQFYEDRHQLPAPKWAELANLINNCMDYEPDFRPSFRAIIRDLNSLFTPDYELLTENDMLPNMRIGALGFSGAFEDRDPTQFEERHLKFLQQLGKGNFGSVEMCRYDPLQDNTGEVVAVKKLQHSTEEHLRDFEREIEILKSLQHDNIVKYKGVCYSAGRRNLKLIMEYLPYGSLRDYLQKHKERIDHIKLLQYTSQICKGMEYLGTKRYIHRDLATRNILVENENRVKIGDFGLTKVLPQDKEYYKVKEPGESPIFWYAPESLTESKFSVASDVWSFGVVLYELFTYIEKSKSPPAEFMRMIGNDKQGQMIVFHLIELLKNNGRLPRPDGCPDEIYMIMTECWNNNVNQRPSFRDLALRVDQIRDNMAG

Sequence of JAK3/JAK1 (P23458 whole entry, one chain of several): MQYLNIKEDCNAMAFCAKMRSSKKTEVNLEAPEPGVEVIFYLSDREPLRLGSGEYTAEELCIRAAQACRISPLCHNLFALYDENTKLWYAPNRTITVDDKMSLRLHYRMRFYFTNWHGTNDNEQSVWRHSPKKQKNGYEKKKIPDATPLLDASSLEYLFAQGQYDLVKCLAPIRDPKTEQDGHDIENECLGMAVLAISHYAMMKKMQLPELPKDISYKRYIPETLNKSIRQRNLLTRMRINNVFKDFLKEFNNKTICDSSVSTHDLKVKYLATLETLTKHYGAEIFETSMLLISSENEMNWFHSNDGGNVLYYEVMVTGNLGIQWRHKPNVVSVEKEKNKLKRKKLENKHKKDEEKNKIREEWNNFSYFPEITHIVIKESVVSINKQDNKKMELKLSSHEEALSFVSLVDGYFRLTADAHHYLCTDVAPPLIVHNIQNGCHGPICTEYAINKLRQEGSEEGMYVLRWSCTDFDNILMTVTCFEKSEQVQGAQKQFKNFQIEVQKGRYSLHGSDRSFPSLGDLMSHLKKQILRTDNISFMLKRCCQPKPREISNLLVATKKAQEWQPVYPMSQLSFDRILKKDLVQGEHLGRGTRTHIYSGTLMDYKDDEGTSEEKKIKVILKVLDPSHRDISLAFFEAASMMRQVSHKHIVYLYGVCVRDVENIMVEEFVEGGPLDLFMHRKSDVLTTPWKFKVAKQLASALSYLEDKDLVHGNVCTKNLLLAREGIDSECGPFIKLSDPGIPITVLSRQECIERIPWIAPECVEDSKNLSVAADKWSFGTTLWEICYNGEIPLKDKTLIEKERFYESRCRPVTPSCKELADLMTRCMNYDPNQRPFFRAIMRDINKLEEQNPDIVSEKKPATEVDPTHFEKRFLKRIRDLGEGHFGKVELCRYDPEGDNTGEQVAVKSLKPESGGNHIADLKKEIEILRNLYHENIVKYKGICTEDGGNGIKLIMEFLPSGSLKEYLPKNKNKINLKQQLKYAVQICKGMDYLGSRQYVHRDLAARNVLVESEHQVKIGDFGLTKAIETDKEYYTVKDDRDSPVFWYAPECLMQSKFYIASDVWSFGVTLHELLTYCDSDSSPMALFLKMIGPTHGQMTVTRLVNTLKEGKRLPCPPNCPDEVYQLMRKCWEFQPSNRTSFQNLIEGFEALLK

IC50 (JAK3/JAK1): 5.7 µM | IC50 [1]: > 10 µM | IC50 [2]: 2.7 µM
Structure (SMILES): [2H]C([2H])([2H])NC(=O)c1nnc(Nc2ccccn2)cc1Nc1ccccc1S(C)(=O)=O
